# Screens (PubChem)
# DAGLB inh – blocks human DAGLB lipase activity; Q8NCG7; HEK293T DAGLB membrane lysate, EnzChek fluorogenic substrate; inhibition, % at 5.17 µM; actives 0.059% (n = 340,000); in the data active means inhibition above about 34%;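 further: 0% = enzyme with vehicle and 100% = wells lacking enzyme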
# UCH37 DUB inh – blocks the human deubiquitinase UCH37 | Q9Y5K5 | purified proteasome/UCH37, Ub-AMC cleavage fluorescence | inhibition, % (test concentration not listed) | actives 0.33% (n = 330,000) | AID 588478;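 active means mean inhibition over replicate wells above about 20%, limit read from the data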;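 further: 0% = compound-free wells with enzyme and 100% = wells lacking proteasome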
#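 Material: human UCH37 enzyme supplied as purified proteasome complex / Amount: 0.15 nM proteasome as dispensed / Buffer or medium: pH 7.4 Tris-HCl (50 mM) with ovalbumin, ATP-MgCl2, DTT / Times: preincubation 30 min, reaction 25 min, room temperature / Technique: AMC fluorescence from Ub-AMC cleavage, excitation 355 nm, emission 460 nm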
# CTSL1 counter – cathepsin L1 inhibition, PFM18AAP counter-screen; actives 0.49% (n = 300,000); AID 1906; inhibition, % at 5.96 µM; recombinant F. hepatica cathepsin L1, Z-Leu-Arg-MCA fluorescence;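 active means inhibition above the mean of all tested compounds plus 3 SD, set per screening campaign, cut at about 17% in these data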;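 further: 0% = plate median of test compound wells and 100% = 1 µM Z-Phe-Ala-diazomethylketone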
# MT1-MMP act inh – blocks activation of human MT1-MMP; actives 0.061% (n = 360,000); GFP/RFP ratio change, % at 20 µM; HT1080 RFP-PRO-GFP cells, GFP/RFP ratio fluorescence, overnight; percent of plate control window, DMSO zero; P50281;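 active means GFP/RFP ratio change of at least 30% with cell ATP level not reduced by more than half and red fluorescence within 50% of control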
#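 Test system: HT1080 RFP-PRO-GFP cells; Benchmarks: DMSO and RFP-L50D-GFP cell wells; Timing: cells overnight before dosing, compound overnight, 37 °C, 5% CO2; Compound: one 20 µM compound dose with 1% DMSO; Read-out: GFP/RFP fluorescence ratio.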
# NRP1-CendR mod – NRP-1/CendR interaction modulation; O14786; FAM-RPARPAR peptide binding to NRP-1, fluorescence polarization; inhibition, % at 25 µM; actives 0.85% (n = 360,000); AID 602438;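 active means inhibition or corrected inhibition above about 18%, plus a signal ratio from 0.5 to 1.5, limit read from the data, passing the limit was not always enough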
# Active calls of the source: *; / = no result shown; ! = repeats disagree. Hits are enriched below; roughly 1.5% of the tested compounds scored in any of these assays.
SMILES,DAGLB inh,UCH37 DUB inh,CTSL1 counter,MT1-MMP act inh,NRP1-CendR mod
CCCCNC(=O)C(=O)NN=Cc1ccc(OCC(=O)Nc2cccc(OC)c2)c(OC)c1,/,-161.4,/,/,/
COC/C=C/C1=CC2=CC(=O)C(C)(OC(=O)c3cnc4ccccc4n3)C(=O)C2=CN1CC1CC1 (stereo not drawn),0.1,40.7*,1.2,4.7,29.3*
CN(C)CCN1CCN(C2CN(Cc3ccc([N+](=O)[O-])cc3)S(=O)(=O)C2)CC1 (stereo not drawn),/,/,/,2.9,22.2*
COCCN1C=C(C(=O)OC)C(c2ccc(OC)c(OC)c2)C(C(=O)OC)=C1,-0.4,-147.2,-1.4,-0.5,-3.5
FC(F)(F)c1cccc(NN=Cc2ccccc2)c1,/,3.2,/,/,/
CCOCCCNC1=C(Cl)C(=O)c2ccccc2C1=O,9.1,24.0*,3.3,10.7,-8.8
Cc1ccc2[nH]c(=O)c(-c3nc4cc(C)ccn4c3NCc3ccco3)cc2c1,-0.1,4.0,2.1,-5.2,-11.3
C(=NN1CCOCC1)c1nc(-c2ccccc2)n2ccccc12,/,11.2,/,/,/
CCOc1cc(C=NNC(N)=O)cc(Br)c1OCc1ccccc1,/,3.0,/,/,/
O=C(NN=Cc1ccc(Br)cc1)c1cc[n+]([O-])cc1,/,7.9,/,/,/
CC(=O)Nc1ccc(NS(=O)(=O)c2cccc3nonc23)cc1,-0.5,5.1,16.8*,-6.3,7.8
COC(=O)c1ccccc1NC(=O)CSc1nc(C)cc(C)n1,-2.4,4.9,1.2,-3.1,44.6*
COc1cccc(C(=O)N2N=C(c3ccccc3)CC2(O)C(F)(F)F)c1 (stereo not drawn),-1.9,0.5,-2.1,2.4,26.7*
CC(C)C[C@H](NC(=O)N1CC(=O)Nc2ccccc21)C(=O)N[C@H](Cc1c[nH]c2ccccc12)C(=O)O,8.4,2.8,37.9*,2.6,0.9
CN(C)c1ccc(C=Nn2ncc3ccccc32)cc1,/,-71.7,/,/,/
CC(C)C[C@H](NC(=O)N1CC(=O)Nc2ccccc21)C(=O)N[C@@H](Cc1c[nH]c2ccccc12)C(=O)O,0.9,3.0,21.7*,-3.8,-0.3
O=C(Cc1ccccc1)NCC(=O)N1CCN(c2ccc(F)cc2)CC1,-0.5,/,/,3.4,25.9*
O=C1N/C(=C\c2ccc(O)cc2)C(=O)c2ccccc21,-1.8,87.3*,108.4*,-0.2,-3.0
CN(Cc1cnn(C)c1)C(=O)c1cc2ccccc2oc1=O,0.5,0.7,0.6,2.3,52.2*
Cc1ccc(-c2c3c(nc4sc(C(N)=O)c(N)c24)CCCC3)o1,3.0,4.0,37.9*,-0.4,-27.9
COc1cc(/C=C2\S/C(=N/S(=O)(=O)c3ccc(C)cc3)NC2=O)c([N+](=O)[O-])cc1OC,12.2,20.1*,6.8,-3.9,-38.4
Cc1ccccc1NC(=S)NC(=O)COc1ccccc1C,-16.5,3.3,1.1,-1.8,22.1*
N#Cc1c(N)nc2c(c1-c1ccc(Br)s1)CCCC2,-0.8,-49.3,0.0,-2.3,-21.6
O=C1C(SCCO)=C(SCCO)C(=O)c2ccccc21,-7.8,/,78.6*,-77.7,18.7
Cc1cccc(OCC(=O)Nc2ccc(C(=O)c3ccc(C(=O)O)cc3)cc2)c1,3.5,34.7*,-2.5,3.0,20.9
SMILES,DAGLB inh,UCH37 DUB inh,CTSL1 counter,MT1-MMP act inh,NRP1-CendR mod
O=C(O)/C=C1\NC(=O)c2ccccc21,-2.2,4.9,0.2,-3.4,-9.9
Nc1nonc1C(=O)NN=Cc1ccc(Br)o1,/,11.7,/,/,/
CCOC(=O)C(C#N)=NNc1ccccc1OC,/,1.8,/,/,/
O=C(Cc1ccc(Cl)cc1)NNC(=S)NC(=O)c1cccs1,0.2,-2.0,0.8,2.9,37.4*
COc1ccc(NC(=O)c2ccc3ccccc3c2)cc1,-2.1,0.5,-0.2,-4.2,7.9
COc1cc(OC)cc(C(=O)N2CCN(C(=O)c3ccc(OC)c(OC)c3)CC2)c1,-0.9,1.1,1.1,5.1,-6.5
CCOc1ccc(S(=O)(=O)NNC(=O)c2cc3ccccc3o2)cc1,3.5,3.3,-2.6,3.1,43.0*
CCCOc1ccc(C2C(C(=O)OC)=CN(CCOC)C=C2C(=O)OC)cc1,-4.4,-142.2,2.5,8.5,27.9*
O=C(CSc1ncn[nH]1)N1CCOCC1,0.6,0.5,59.9*,-1.9,7.9
O=C(/C=C/c1ccccc1)NCC(=O)NN=Cc1cccnc1,/,1.3,/,/,/
COc1ccc(-c2[nH]ncc2CN(C)CCc2c(C)n[nH]c2C)c(F)c1,-0.2,-3.1,-1.4,-4.6,26.0*
CN(C)c1ccc(C=NNC(=O)c2cc(=O)[nH]c3ccccc23)cc1,/,12.8,/,/,/
Cc1ccccc1-c1noc(-c2ccccc2C(=O)N2CCCC2)n1,-0.1,3.5,-1.4,-1.7,20.1*
O=C1C(Cl)=C(NCCCO)C(=O)c2ccccc21,1.2,18.7,10.7,8.1,12.0
C=C1CCN([C@@H](CC(C)C)C(=O)NCCC(C)C)S(=O)(=O)c2ccccc21,-5.3,1.3,-2.1,-4.3,23.7*
Cc1ccccc1Oc1ccc2c(c1)[C@@H]1C[C@H](N(C)C(=O)NC3CCCCC3)[C@H]([C@H](C)O)C(=O)N1CC2,-3.6,/,/,5.0,8.3
CCOc1ccc(CCNC(=O)c2ccc(F)c(S(=O)(=O)N3CCOCC3)c2)cc1OCC,0.3,1.2,0.7,4.1,23.3*
O=[N+]([O-])c1ccc(C=Nn2c(-c3ccccc3)n[nH]c2=S)cc1,/,4.4,/,/,/
COc1ccc(CCNC(=O)c2ccc(Cl)c(S(=O)(=O)N(C)c3ccccc3)c2)cc1,-3.5,0.1,1.6,-14.8,23.0*
Cc1cc(C)nc(Nc2nc(=O)c3ccccc3s2)n1,0.9,1.2,0.5,4.4,20.9*
O=C(C[n+]1ccc(C=NO)cc1)NC(=O)Nc1ccccc1,/,0.5,/,/,/
Cc1ccc(-c2nnn(CC(=O)N(CC(=O)NC3CCCCC3)c3ccc(F)c(Cl)c3)n2)o1,6.5,2.5,3.8,-3.9,29.0*
COc1ccc2[nH]c(C)c(CN3CCCCC3)c(=O)c2c1,-1.3,-63.4,0.2,5.1,31.7*
COc1ccc(N2C(=O)CSC2=NC(=S)Nc2ccccc2)cc1,/,5.7,/,/,/
Nc1ncnc2c1C(c1ccccc1)c1c(ccc3ccccc13)O2 (stereo not drawn),-2.2,2.3,/,-6.1,-0.9
SMILES,DAGLB inh,UCH37 DUB inh,CTSL1 counter,MT1-MMP act inh,NRP1-CendR mod
NC(=NCc1ccc2c(c1)OCO2)NC(=O)c1ccccc1,0.0,23.8*,/,5.5,-3.8
CC(=O)n1cc(C=NNC(=O)c2ccccc2Cl)c2ccccc21,/,4.9,/,/,/
COc1ccc(C(CNc2ccc(S(=O)(=O)N3CCCC3)cc2[N+](=O)[O-])N2CCCC2)cc1 (stereo not drawn),0.3,2.4,-3.0,-7.2,25.6*
O=C(Nc1ccccc1Cl)c1ccccc1Cl,-1.6,0.6,-4.8,2.4,2.4
COc1cc(/C(C)=N\NC(N)=S)cc(OC)c1OC,-0.1,/,18.0*,1.5,0.4
COc1ccc(C(C)=NNC(=S)Nc2cc(C)ccc2C)cc1,/,5.5,/,/,/
